This is a sample that favours compounds with a hit; in the whole collection about 4.7% have one here.
MrgX1 ag = activates human MrgX1 receptor signaling; MrgX1-HEK293 cells, Fluo-4 calcium fluorescence, agonist mode; hits give high values; actives 0.44% (n = 310,000); B-score at 10 µM;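 active means calcium response B-score plate-corrected fluorescence ratio at least 3 library SD, with starting fluorescence B-score inside 5 SD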
Target sequence (Q96LB2 whole entry, looked up): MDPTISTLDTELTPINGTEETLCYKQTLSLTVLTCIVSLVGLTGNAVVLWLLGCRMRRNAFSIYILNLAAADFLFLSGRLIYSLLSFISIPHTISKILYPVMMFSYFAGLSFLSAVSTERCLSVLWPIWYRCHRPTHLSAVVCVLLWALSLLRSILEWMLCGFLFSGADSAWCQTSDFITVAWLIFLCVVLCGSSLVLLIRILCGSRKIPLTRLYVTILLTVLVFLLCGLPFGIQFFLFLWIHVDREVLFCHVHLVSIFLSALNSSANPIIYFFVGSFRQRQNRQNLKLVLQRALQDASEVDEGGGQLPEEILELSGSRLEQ
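times = overnight plating, then 30 min 37 °C plus 30 min room-temperature dye loading | assay system = stable human MrgX1 HEK293 cell line | input = fifteen thousand cells per well | signal = kinetic calcium dye fluorescence, Fluo-4 NW | dosing = compound delivered in addition one of three | read-out = B-scored fluorescence response ratio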
KCC2 mod = modulates chloride dependent transport by human KCC2; actives 2.2% (n = 190,000); B-score of Tl+ flux slope (higher = more flux/activation; lower = inhibition) at 10 µM; Q9H2X9; AID 1456; KCC2 cells, thallium flux FluoZin-2 fluorescence;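 active means thallium flux slope and its plate-corrected score both differing from the plate sample mean at a set confidence after two filtering rounds, in either direction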;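 further: slope of fluorescence scaled to starting intensity during 10 to 20 s after thallium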
MrgX1 antagonist = blocks BAM8-22 activation of human MrgX1 receptor. Q96LB2. MRGX1-HEK293 calcium flux, Fluo-4, BAM8-22 antagonism; hits give low values. B-score at 10 µM. actives 1.3% (n = 310,000);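 active means calcium-response B-score plate-corrected more than 3 library SD below zero, starting fluorescence within 5 deviations, no agonist response on first addition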;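 further: peak minus trough fluorescence over baseline after final BAM8-22 challenge near maximal dose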
RGS4 block = inhibitors of human RGS4; actives 0.45% (n = 310,000); B-score at 10 µM; P49798; HEK293 M3R/RGS4 inducible, Fluo-4 calcium flux; hits give high values; triggered by carbachol at its EC20; AID 463165;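 active means B-score, a plate-corrected calcium signal, over three deviations above library mean, with baseline fluorescence within five deviations of library mean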;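 further: RGS4 expression induced by doxycycline in cells with stable M3 receptor; B-score is computed from the integrated fluorescence ratio over baseline after carbachol; higher B-score means a larger calcium signal and so more RGS4 inhibition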
Target sequence (P49798 whole entry, looked up): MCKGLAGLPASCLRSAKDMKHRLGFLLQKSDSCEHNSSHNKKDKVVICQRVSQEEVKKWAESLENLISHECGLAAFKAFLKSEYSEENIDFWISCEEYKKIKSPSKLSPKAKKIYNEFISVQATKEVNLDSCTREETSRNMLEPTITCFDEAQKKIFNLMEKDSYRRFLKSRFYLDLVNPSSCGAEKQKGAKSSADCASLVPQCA
RGS4 pot = RGS4 potentiation or activation; HEK293 M3R/inducible RGS4, carbachol calcium flux Fluo4; hits give low values; B-score at 10 µM; actives 0.92% (n = 310,000);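 active means B-score of the integrated calcium signal more than 4 SD below the library mean, with starting fluorescence not abnormally high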;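 further: negative B-score means reduced calcium response which marks RGS4 activation or potentiation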
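Material: M3R-expressing HEK293 line, RGS4 induced by doxycycline | Schedule: Overnight RGS4 induction, 30 min dye load 37 °C, 20 min compound RT | Measured by: Fluo4 fluorescence kinetic imaging of calcium | Read-out: Integrated calcium ratio converted to B score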
MrgX1 PAM = human MrgX1 positive allosteric modulation, primary screen; Q96LB2; MrgX1-HEK293, Fluo-4 calcium flux, FDSS; hits give high values; B-score at 10 µM; actives 0.63% (n = 310,000); AID 588675;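 active means plate-corrected calcium response at least 3 library SD above typical, normal starting fluorescence, not activating the receptor alone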;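 further: compound read alongside a low EC10 to EC30 dose of BAM8-22 agonist; peak minus trough fluorescence over baseline measured at the second addition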
Numbers without * were called inactive; i = inactive; · = no result given.

SMILES	MrgX1 ag	KCC2 mod	MrgX1 antagonist	RGS4 block	RGS4 pot	MrgX1 PAM
C=C(C)Cn1c(-c2cccc([N+](=O)[O-])c2)n[nH]c1=S	i	-0.3	-4.8*	i	i	i
CC(Oc1ccccc1)C(=O)N=C1SC2CS(=O)(=O)CC2N1c1cccc(F)c1 (centres undefined)	i	·	i	i	i	i
COc1cccc(CNC(=O)Cn2c(=O)n(CCC(=O)N3CCCCC3)c(=O)c3sccc32)c1	i	·	i	i	i	i
Cc1cc(C)c(C#N)c(SCC(O)CS(=O)(=O)Cc2ccccc2)n1 (centres undefined)	i	-2.7	i	i	i	i
C=CCSc1nnc2c(n1)OC(c1c(C)[nH]n(-c3ccccc3)c1=O)Nc1ccccc1-2 (centres undefined)	i	-0.39	i	i	i	i
COc1ccc(-n2nnnc2SCC(=O)Nc2cccc(O)c2)cc1	i	·	i	i	i	i
CCOc1ccc2[nH]c3c(NCCO)ncnc3c2c1	i	·	i	i	i	i
Cc1[nH]c(-c2ccccn2)nc(=S)c1Cl	i	63*	i	i	i	i
Cc1sc2ncnc(NCC(O)c3ccc([N+](=O)[O-])cc3)c2c1C (centres undefined)	i	·	-5*	i	i	i
O=[N+]([O-])c1c(NCc2ccccc2)cc(N2CCc3ccccc3C2)c2nonc12	i	0.22	-6*	i	i	i
C/C(=N\O)C(C)(C)Nc1ccc(Cl)cc1	44*	0.56	i	i	i	i
CN=c1scc(C)n1/N=C/c1ccc(O)c(O)c1O	i	-1.2	i	i	i	i
COc1ccc(OCC(=O)Nc2ccccc2N2CCCCC2)cc1	i	·	i	i	i	15*
CCOC(=O)C1CCN(C(=O)C2CCN(c3ncnc4c3nc3n4CCCCC3)CC2)CC1	i	·	i	i	i	i
CCO[C@@H]1OC(C(=O)NCc2ccccc2)=C[C@H](c2coc3ccccc3c2=O)[C@H]1CCCO	i	-0.59	-5.9*	i	i	i
Cc1ccc(S(=O)(=O)N(CC(=O)N(C(C)C)C(C)C)C(=O)N2CCN(C)CC2)cc1	i	·	i	i	i	i
CCCCCCCN1CCN=C1N(C)C	i	·	i	·	·	i
Cc1ccc(S(=O)(=O)N2[C@@H](c3cccc(Cl)c3)C(C(=O)O)=CC[C@H]2c2ccc(C(C)C)cc2)cc1	i	·	i	·	·	i
O=C(c1ccco1)N(CCC(c1ccccc1)c1ccco1)Cc1ccco1 (centres undefined)	i	-0.075	-6.4*	i	i	i
CC(C)/C(=N\NC(=O)Nc1ccccc1)c1ccccc1	i	0.013	i	i	i	i
CC(C)Oc1ccc(Cn2c(-c3ccco3)n[nH]c2=S)cc1	i	0.16	i	i	-7.3*	i
CC1=CC(=O)C(C(C)C)=C/C1=N\OC(=O)c1cccc2nc(C)oc12	i	-0.0035	-5*	i	i	i
CC1(C)CC(=O)C/C(=N/NC(=O)COc2ccc3ccccc3c2Br)C1	i	·	-8*	i	i	i
Cc1cccc(N(C(=O)c2snc(C(N)=O)c2N)C(C(=O)NC2CCCC2)c2ccco2)c1 (centres undefined)	·	·	·	i	i	·
O=C(NC(=S)Nc1ccc(CN2CCCCC2)cc1)c1cccc(OCc2ccccc2)c1	i	1.3	i	i	-7.5*	i
SMILES	MrgX1 ag	KCC2 mod	MrgX1 antagonist	RGS4 block	RGS4 pot	MrgX1 PAM
COc1cc(/C=C/C(=O)O)cc(S(=O)(=O)N2CCN(S(=O)(=O)c3ccc(Cl)cc3)CC2)c1OC	i	·	i	i	i	i
CNc1nc(=S)[nH]c2ccccc12	i	0.9	i	i	i	i
Cc1nc(N/N=C/c2ccccc2)nc(N(C)c2ccccc2)c1[N+](=O)[O-]	i	·	-7.6*	i	i	i
COc1ccc(-c2cc(C(=O)OCC(=O)Nc3ccc4c(c3)OCO4)c3ccccc3n2)cc1	i	-0.99	i	i	i	i
CCCCCCCCNC(C)C(O)c1ccc(SC(C)C)cc1 (centres undefined)	i	0.43	i	i	-7*	i
Cc1oc(-c2ccc(Cl)cc2)nc1CS(=O)CC(=O)NCc1ccc2c(c1)OCO2 (centres undefined)	i	·	-4.9*	i	i	i
COc1cccc(CNC(=O)N2CCN(c3ccccc3)CC2)c1	i	·	i	i	i	i
C/C(Cl)=C\Cn1c(NCCc2ccccc2)nc2c1c(=O)n(C)c(=O)n2C	i	-1.6	i	i	i	i
Cc1ccc(C2=CC(C)(c3ccc(C)cc3)Nc3nc(C(F)(F)F)nn32)cc1 (centres undefined)	i	-0.037	i	i	-7*	i
CC(C)c1ccc(N(CC(=O)NCCSCc2ccco2)S(C)(=O)=O)cc1	i	-1.2	i	i	i	7.1*
Cc1ccc(NC(=O)Nc2ccc3c(c2)OCO3)cc1F	i	·	i	i	i	i
CCOC(=O)c1c(NC(=S)NCC2CCCO2)sc(C)c1C (centres undefined)	i	25*	i	i	i	i
Cn1c(Cn2c3ccccc3c3ccccc32)n[nH]c1=S	i	·	i	i	i	i
COc1cccc(C(O)C2OC(=O)c3ccccc32)c1OC (centres undefined)	i	·	i	i	i	i
CCCCOC(=O)c1ccc(NC(=S)NC(=O)c2c(Cl)cnn2CC)cc1	i	23*	i	i	i	i
Cc1onc(-c2ccccc2Cl)c1C(=O)Nc1cccc(S(=O)(=O)NC2=NCCC2)c1	i	·	i	i	i	i
O=c1/c(=C\c2cc([N+](=O)[O-])cc([N+](=O)[O-])c2O)sc2nc3ccccc3n12	29*	-3.3*	i	·	·	i
O=C(NNC(=O)C1CCN(c2ncccn2)CC1)c1ccc(F)cc1	i	·	i	i	i	i
CC(C)=CCc1c(-c2ccc(O)cc2O)oc2cc3c(c(O)c2c1=O)C=CC(C)(C)O3	i	·	i	i	i	i
CCOC(=O)C1(Cc2ccccc2C)CCCN(C(=O)c2ccccn2)C1 (centres undefined)	i	0.17	i	i	i	i
CCOC(=O)C1(Cc2ccccc2)CCCN(C(=O)c2cnn(CC)c2)C1 (centres undefined)	i	·	i	i	i	i
